Screening results from PubChem BioAssay.
An excerpt weighted towards active compounds, which were near 2.3% of everything screened.
ABCB1 inh: inhibitors of human ABCB1 transporter, ABCG2 counter-screen | P08183 | CCRF-Adr cells, JC-1 efflux, flow cytometry | inhibition, % at 6.6 µM | 190,000 compounds, 0.067% hits | AID 1326; in the data active = inhibition above about 40%;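 note: 0% = vehicle and 100% = reference inhibitor; higher value means more JC-1 retained so stronger ABCB1 efflux block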
ABCG2 inh: blocks JC-1 efflux by human ABCG2 transporter | Q9UNQ0 | IgMXP3 cells, flow cytometry | inhibition, % at 6.6 µM | 190,000 compounds, 0.1% hits | AID 1325;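 active = inhibition above 80%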;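 note: 0% = DMSO and 100% = nicardipine control wells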
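Incubation: cells with compound and JC-1, 10 min at 25 °C, rotating, no wash / Test system: IgMXP3 (ABCG2) plus far-red-tagged CCRF-Adr (ABCB1) cells / Compound dosing: one concentration, 6.6 µM final / Also added: JC-1 fluorescent substrate / Evaluation: efflux inhibition in percent versus controls / Detection: flow cytometry, 530 nm JC-1 signal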
ROMK primary: modulates human ROMK potassium channel activity; P48048; Tet-inducible ROMK, thallium flux fluorescence; actives lie on both sides; B-score at 10 µM; 130,000 compounds, 2% hits; AID 1918;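 active = signal ratio slope over the read window, or its plate-corrected B-score, at least 3 SD from the plate mean, either direction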;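 note: B-score of the F/F0 ratio slope over 7 to 12 s after thallium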
Target sequence (P48048 whole entry, looked up): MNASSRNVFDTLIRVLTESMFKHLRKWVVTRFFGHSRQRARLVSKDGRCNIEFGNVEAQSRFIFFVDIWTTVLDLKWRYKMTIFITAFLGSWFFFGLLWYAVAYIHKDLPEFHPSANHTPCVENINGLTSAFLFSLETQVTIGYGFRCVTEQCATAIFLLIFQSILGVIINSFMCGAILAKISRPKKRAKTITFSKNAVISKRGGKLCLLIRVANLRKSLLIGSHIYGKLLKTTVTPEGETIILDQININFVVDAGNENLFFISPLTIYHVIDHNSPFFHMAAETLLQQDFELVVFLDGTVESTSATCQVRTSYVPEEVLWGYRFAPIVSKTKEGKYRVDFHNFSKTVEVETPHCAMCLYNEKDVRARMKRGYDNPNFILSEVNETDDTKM
sdo1 growth: sdo1-depleted yeast growth rescue; S. cerevisiae sdo1-depleted JHY4D growth rescue, OD600 30 h; hits give high values; pdr5 snq2 efflux-pump mutant strain; z-score at 10 µM; 140,000 compounds, 0.21% hits; AID 817;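 active = z-score above 3 at both the 24 hr and the 30 hr optical density reads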;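 note: z-score against mean and SD of all compound wells on the same plate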
Insulin prom up: MIN6 insulin promoter up-regulation | 190,000 compounds, 0.3% hits | MIN6 insulin promoter-GFP reporter, high-content imaging; hits give high values | z-score at 5 µM;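 active = z-score above 3 at 5 µM with at least 500 cells counted in the well; inconclusive = wells under 500 cells, flagged as cytotoxic or low count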
Autophagy mod: alters autophagy in cells; MEF GFP-LC3 puncta imaging; test concentration mostly 10 µM; calls only at 10 µM (by protocol); 190,000 compounds, 0.98% hits; AID 463193;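 active = percentage of spot-positive cells more than 3 SD above its plate mean, without a fluorescence outlier flag or 80% toxicity; inconclusive = no clear call, values can overlap the other calls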;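 note: spot-positive cell cutoff set from DMSO-treated cells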
ROMK hit retest: confirmation of human ROMK potassium channel modulators | shares compounds with ROMK primary | ROMK thallium flux, fluorescence ratio; hits give low values | normalized thallium flux (F/F0 slope) at 10 µM | 3,000 compounds, 54% hits;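 active = Flux at 10 µM at least 3 SD below or above vehicle control mean in one or both replicates; inconclusive = no clear call, values can overlap the other calls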
An asterisk follows results filed as active; i = inactive; ? = inconclusive; . = no result shown.

SMILES	ABCB1 inh	ABCG2 inh	ROMK primary	sdo1 growth	Insulin prom up	Autophagy mod	ROMK hit retest
CCOC(=O)c1c(CSCc2ccccc2)oc2ccc(O)c(CN(C)C)c12	.	.	.	.	.	.	0.0607*
CCC(C)(C)n1nnnc1C(C(C)C)N(CCN1CCOCC1)Cc1cc2cccc(C)c2[nH]c1=O (stereo not drawn)	0.4	0.5	-2.9*	0.28	.	i	0.055*
Cc1ccc(NC(=O)c2nc(C)n(-c3ccc([N+](=O)[O-])cc3)n2)cc1	0.5	1.9	.	-0.07	1.34	i	?
CNc1ncnc(Sc2ccc(Cl)cc2)c1[N+](=O)[O-]	.	.	.	.	-0.47	.	.
S=c1[nH]nc(COc2cccc3ccccc23)n1Cc1ccccc1	.	.	.	.	0.01	.	.
COCCNC(=O)/C(C#N)=C/c1c(F)cccc1Cl	-0.3	0.7	-3.72*	.	-0.64	i	0.0374*
Cc1cc(C(C)(C)C)cc(C)c1Cn1c2[n+](c3ccc(C(F)(F)F)cc31)CCCCC2	0.4	0.0	-4.91*	.	-2.95	i	0.0479*
ONc1cccnc1-n1nc(C(F)(F)F)cc1C(F)(F)F	2.4	43.3	-0.578	.	-0.41	i	.
O=C(N/N=C/c1ccsc1)c1cc(-c2ccncc2)nc2ccccc12	-0.5	3.3	2.97*	1.1	0.7	i	0.0806
CSC1=NC(C(Cl)(Cl)Cl)N=C(c2ccc(C)cc2)N1 (stereo not drawn)	0.4	4.3	2.7*	.	0.72	i	0.104*
CC1CCCN(C(=O)COc2ccc(Nc3ccccc3)cc2)C1 (stereo not drawn)	0.0	5.4	0.0183	.	-0.36	i	.
COc1ccc(S(=O)(=O)N2CCCC(C(=O)NC3CCCCC3)C2)cc1 (stereo not drawn)	0.3	0.3	0.104	-0.49	0.29	i	.
CC(=O)N(c1c(C)n(C)n(-c2ccccc2)c1=O)C1(C(=O)NC2CCCCC2)CCCCC1	-0.1	-0.4	0.665	0.61	-0.76	i	.
Cc1ccc(O)c(C(=O)c2cnn(C(=O)Cc3csc(C)n3)c2)c1	0.4	11.7	-6.7*	-0.63	-0.89	i	0.0784
Cn1c(-c2ccc3c(c2)OCO3)cnc1NCc1cccc(Cl)c1	2.3	28.1	-4.82*	-0.62	0.27	i	0.0646*
O=C(Nc1ccc2c(c1)OCO2)c1cc(-c2ccncc2)nc2ccccc12	0.8	2.8	.	.	0.07	i	0.0678*
COCCNC(=O)/C(C#N)=C/c1ccc(SC)cc1	0.2	0.8	-3.92*	.	-0.25	i	0.0493*
C(#CCN1CCOCC1)COCCOC(c1ccccc1)c1ccccc1	0.6	2.7	1*	-0.1	0.11	i	0.0759
COCCn1nnnc1C(c1cccs1)N1CCN2CCCC2C1 (stereo not drawn)	0.6	1.0	.	.	-0.2	i	.
N#CC(C(=S)Nc1ccccc1)c1nc2ccccc2[nH]1 (stereo not drawn)	.	.	-1.27	.	0.35	.	.
CC(N)(C(=O)O)c1cccc(OCc2cccc(Cl)c2)c1 (stereo not drawn)	.	.	.	.	-0.21	.	.
O=C(NNC(=O)c1cccc2ccccc12)c1ccc2c(c1)OCO2	.	.	.	.	-0.26	.	.
COc1cc(/C=C(\C#N)C(=O)NC(C)C)ccc1OCc1ccc(C(=O)O)cc1	.	.	.	.	-0.51	.	.
COc1ccc(S(=O)(=O)N2CCCCC2)cc1C(C)C	-0.9	2.6	.	-0.04	.	i	0.0529*
COCCNC(=O)/C(C#N)=C/c1ccc(OC(=O)c2cccs2)c(OC)c1	0.3	0.9	-4.36*	.	-1.1	i	0.044*
SMILES	ABCB1 inh	ABCG2 inh	ROMK primary	sdo1 growth	Insulin prom up	Autophagy mod	ROMK hit retest
COc1ccc(NC(=O)c2cccc(-n3c(C)ccc3C)c2)c(OC)c1	0.2	4.2	-0.191	-0.21	-0.59	i	.
O=C(Nc1cccc(O)c1)c1cc(S(=O)(=O)N2CCCC2)ccc1Cl	0.6	1.4	3.35*	-0.84	-0.08	i	0.101*
O=C(CSc1ncc(-c2ccccc2)n1C1CCCC1)N1CCc2ccccc21	4.8	44.3	-2.66*	-0.8	-0.01	i	?
COc1ccc(C2=NN(C(C#N)c3ccc(OC)cc3)C(c3ccccc3)C2)cc1 (stereo not drawn)	0.1	5.5	0.344	-0.6	-0.62	i	.
CNc1cc(C)nc(-n2nc(C)cc2C)n1	0.3	0.8	-0.313	0.13	0.41	i	.
Cc1cc(C)c(NC(=S)N(CCCN2CCN(C)CC2)Cc2cccs2)c(C)c1	0.9	5.1	0.0222	.	-0.48	i	.
CCCCCc1ccc(OCCCC[n+]2ccc(C)cc2)c(CCCCC)c1	3.1	10.3	-5.65*	.	?	i	0.0474*
COC(=O)c1ccccc1NC(=O)CC#N	0.6	2.4	.	0.83	0.66	i	0.073
COc1cc(Cl)c(C)cc1NC(=O)CNC(C)c1ccccc1OC (stereo not drawn)	9.2	18.4	-3.99*	.	-0.85	i	0.0611*
CCc1cccc2c(SC(C)C(=O)NCC3CCCO3)nc(-c3ccccc3)nc12 (stereo not drawn)	1.6	6.8	.	-0.55	-0.21	i	.
CN(C)/C=C/C(=O)c1ccc(C(F)(F)F)cc1F	-1.2	-0.9	1.16	.	-0.37	i	.
CCOc1ccc(C(=O)N(c2ccccn2)C2CCCCC2)cc1	1.7	2.3	.	.	-0.31	i	.
CCN(CC)CCOC(=O)c1ccc(N/C=C(/C#N)c2nc(-c3ccc4c(c3)OCO4)cs2)cc1	.	.	.	.	-0.46	.	.
O=C1CN(C(=O)c2cc3ccccc3oc2=O)C(c2ccccc2)c2cc(F)ccc2N1 (stereo not drawn)	1.1	4.4	0.727	0.28	-0.11	i	.
CCOC(=O)c1ccc(N2C(=O)c3n[nH]c(C)c3C2c2ccc(OC)c(OC)c2)cc1 (stereo not drawn)	-0.1	0.3	.	-0.53	-0.33	i	0.0875
CCSc1nnc(NC(=O)C(CC)(C(F)(F)F)C(F)(F)F)s1	0.2	0.7	-0.912	-0.35	0.93	i	0.0713
C/C(=N\NC(=O)c1ccn(C)n1)c1cccc(NC(=O)c2ccc(C)s2)c1	0.2	-3.7	0.533	0.27	-0.44	i	.
Cc1ccsc1/C=N/NC(=O)c1cc(-c2ccncc2)nc2ccccc12	0.3	0.5	4.76*	-0.42	0.47	i	?
O=C(OCc1cccc(F)c1)c1ccc2c(=O)n3c(nc2c1)CCC3	.	.	.	.	0.46	.	.
S=C(Nc1ccccc1)Nc1ccccc1Br	.	.	.	.	0.96	.	.
Cc1ccc(NC(=O)COc2cccc(/C=C3\SC(=S)N(CCC(=O)O)C3=O)c2)cc1Cl	.	.	.	.	-0.01	.	.
O=C1c2ccccc2NC(c2ccc(-c3cccc([N+](=O)[O-])c3)o2)N1O (stereo not drawn)	-0.5	-4.4	-3.57*	0.08	-0.3	i	0.0606*
O=Cc1cccn1-c1nccc(-c2ccco2)n1	0.2	8.2	1.61	.	0.69	i	.
C/C(=N\NC(=O)c1ccccc1F)c1ccc2c(c1)Nc1ccccc1S2	0.1	0.1	.	-0.71	-0.11	i	0.0704
